Laboratory results published in ChEMBL document CHEMBL1130012 (J Med Chem, 1997).

Experiments:
[1] = species on record: Rattus norvegicus; test: The Biodistribution of the antagonistic compound in male wistar rats, after 15 minutes of injection in the trachea expressed as (body weight-corrected) uptake value; format: organism-based; details: in vivo, 0.25 h
[2] = system: Rattus norvegicus; test: The Biodistribution of the antagonistic compound along with pretreated atropine (2.5 mg/kg) in male wistar rats after 15 minutes of injection in the pancreas expressed as (body weight-corrected) uptake value; format: organism-based; details: in vivo, 0.25 h
Method in brief: (§1)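 Same protocol, except the pretreatment was saline containing atropine (0.5 mg/0.5 mL; 2.5 mg/kg) given i.v. 1 min before tail-vein injection of the radioligand (1.85-2.78 MBq in 0.4 mL saline) into pentobarbital-anaesthetized (60 mg/kg) male Wistar rats (240 g). Tissues removed at 15 min and counted ex vivo. Uptake is body-weight-corrected DAR = (cpm/g tissue)/(cpm injected/g body weight).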

[3] = system: Rattus norvegicus; test: The Biodistribution of the antagonistic compound along with pretreated atropine (2.5 mg/kg) in male wistar rats after 15 minutes of injection in the plasma expressed as (body weight-corrected) uptake value; format: organism-based; details: in vivo, 0.25 h; method in brief: as §1
[4] = system: Rattus norvegicus; test: The Biodistribution of the antagonistic compound along with pretreated atropine (2.5 mg/kg) in male wistar rats after 15 minutes of injection in the red blood cells; Below limit of detection expressed as (body weight-corrected) uptake value; format: organism-based; details: in vivo, 0.25 h; method in brief: as §1
[5] = system: Rattus norvegicus; test: The Biodistribution of the antagonistic compound along with pretreated atropine (2.5 mg/kg) in male wistar rats after 15 minutes of injection in the spleen; format: organism-based; details: in vivo, 0.25 h; method in brief: as §1
[6] = system: Rattus norvegicus; test: The Biodistribution of the antagonistic compound along with pretreated atropine (2.5 mg/kg) in male wistar rats after 15 minutes of injection in the submandibular gland expressed as (body weight-corrected) uptake value; format: organism-based; details: in vivo, 0.25 h; method in brief: as §1
[7] = system: Rattus norvegicus; test: The Biodistribution of the antagonistic compound along with pretreated atropine (2.5 mg/kg) in male wistar rats after 15 minutes of injection in the testes expressed as (body weight-corrected) uptake value; format: organism-based, Testis; details: in vivo, 0.25 h; method in brief: as §1
[8] = system: Rattus norvegicus; test: The Biodistribution of the antagonistic compound along with pretreated atropine (2.5 mg/kg) in male wistar rats after 15 minutes of injection in the trachea expressed as (body weight-corrected) uptake value; format: organism-based; details: in vivo, 0.25 h; method in brief: as §1
[9] = species on record: Rattus norvegicus; test: The Biodistribution of the antagonistic compound in male wistar rats, after 15 minutes of injection in the cerebellum expressed as (body weight-corrected) uptake value; Below limit of detection; format: organism-based; details: in vivo, 0.25 h
[10] = species on record: Rattus norvegicus; test: The Biodistribution of the antagonistic compound in male wistar rats, after 15 minutes of injection in the cortex expressed as (body weight-corrected) uptake value; Below limit of detection; format: organism-based; details: in vivo, 0.25 h
[11] = species on record: Rattus norvegicus; test: The Biodistribution of the antagonistic compound in male wistar rats, after 15 minutes of injection in the fat expressed as (body weight-corrected) uptake value; format: organism-based, Adipose tissue; details: in vivo, 0.25 h
[12] = species on record: Rattus norvegicus; test: The Biodistribution of the antagonistic compound in male wistar rats, after 15 minutes of injection in the heart; format: organism-based; details: in vivo, 0.25 h
[13] = species on record: Rattus norvegicus; test: The Biodistribution of the antagonistic compound in male wistar rats, after 15 minutes of injection in the intestine expressed as (body weight-corrected) uptake value; format: organism-based; details: in vivo, 0.25 h
[14] = species on record: Rattus norvegicus; test: The Biodistribution of the antagonistic compound in male wistar rats, after 15 minutes of injection in the kidney expressed as (body weight-corrected) uptake value; format: organism-based; details: in vivo, 0.25 h
[15] = species on record: Rattus norvegicus; test: The Biodistribution of the antagonistic compound in male wistar rats, after 15 minutes of injection in the lung expressed as (body weight-corrected) uptake value; format: organism-based; details: in vivo, 0.25 h
[16] = species on record: Rattus norvegicus; test: The Biodistribution of the antagonistic compound in male wistar rats, after 15 minutes of injection in the muscle expressed as (body weight-corrected) uptake value; format: organism-based, Muscle tissue; details: in vivo, 0.25 h
[17] = species on record: Rattus norvegicus; test: The Biodistribution of the antagonistic compound in male wistar rats, after 15 minutes of injection in the pancreas expressed as (body weight-corrected) uptake value; format: organism-based; details: in vivo, 0.25 h
[18] = species on record: Rattus norvegicus; test: The Biodistribution of the antagonistic compound in male wistar rats, after 15 minutes of injection in the plasma expressed as (body weight-corrected) uptake value; format: organism-based; details: in vivo, 0.25 h
[19] = system: Rattus norvegicus; test: The Biodistribution of the antagonistic compound along with pretreated atropine (2.5 mg/kg) in male wistar rats after 15 minutes of injection in the bladder; format: organism-based, Urinary bladder/Urine; details: in vivo, 0.25 h; method in brief: as §1
[20] = system: Rattus norvegicus; test: The Biodistribution of the antagonistic compound along with pretreated atropine (2.5 mg/kg) in male wistar rats after 15 minutes of injection in the cerebellum; Below limit of detection; format: organism-based; details: in vivo, 0.25 h; method in brief: as §1
[21] = system: Rattus norvegicus; test: The Biodistribution of the antagonistic compound along with pretreated atropine (2.5 mg/kg) in male wistar rats after 15 minutes of injection in the cortex expressed as (body weight-corrected) uptake value; Below limit of detection; format: organism-based; details: in vivo, 0.25 h; method in brief: as §1
[22] = system: Rattus norvegicus; test: The Biodistribution of the antagonistic compound along with pretreated atropine (2.5 mg/kg) in male wistar rats after 15 minutes of injection in the fat expressed as (body weight-corrected) uptake value; format: organism-based, Adipose tissue; details: in vivo, 0.25 h; method in brief: as §1
[23] = system: Rattus norvegicus; test: The Biodistribution of the antagonistic compound along with pretreated atropine (2.5 mg/kg) in male wistar rats after 15 minutes of injection in the heart expressed as (body weight-corrected) uptake value; format: organism-based; details: in vivo, 0.25 h; method in brief: as §1
[24] = species on record: Rattus norvegicus; test: Biodistribution of compound in male wistar rats, after 15 minutes of injection in the bladder expressed as (body weight-corrected) uptake value; format: ADME, organism-based, Urinary bladder/Urine; details: in vivo, 0.25 h
[25] = species on record: Rattus norvegicus; test: The Biodistribution of the antagonistic compound in male wistar rats, after 15 minutes of injection in the red blood cells expressed as (body weight-corrected) uptake value; Below limit of detection; format: organism-based; details: in vivo, 0.25 h
[26] = species on record: Rattus norvegicus; test: The Biodistribution of the antagonistic compound in male wistar rats, after 15 minutes of injection in the stomach expressed as (body weight-corrected) uptake value; format: organism-based; details: in vivo, 0.25 h
[27] = species on record: Rattus norvegicus; test: The Biodistribution of the antagonistic compound in male wistar rats, after 15 minutes of injection in the submandibular gland expressed as (body weight-corrected) uptake value; format: organism-based; details: in vivo, 0.25 h
[28] = species on record: Rattus norvegicus; test: The Biodistribution of the antagonistic compound in male wistar rats, after 15 minutes of injection in the testes expressed as (body weight-corrected) uptake value; format: organism-based, Testis; details: in vivo, 0.25 h
[29] = system: Rattus norvegicus; test: The Biodistribution of the antagonistic compound along with pretreated atropine (2.5 mg/kg) in male wistar rats after 15 minutes of injection in the intestine expressed as (body weight-corrected) uptake value; format: organism-based; details: in vivo, 0.25 h; method in brief: as §1
[30] = system: Rattus norvegicus; test: The Biodistribution of the antagonistic compound along with pretreated atropine (2.5 mg/kg) in male wistar rats after 15 minutes of injection in the kidney expressed as (body weight-corrected) uptake value; format: organism-based; details: in vivo, 0.25 h; method in brief: as §1
[31] = system: Rattus norvegicus; test: The Biodistribution of the antagonistic compound along with pretreated atropine (2.5 mg/kg) in male wistar rats after 15 minutes of injection in the liver expressed as (body weight-corrected) uptake value; format: organism-based; details: in vivo, 0.25 h; method in brief: as §1
[32] = system: Rattus norvegicus; test: The Biodistribution of the antagonistic compound along with pretreated atropine (2.5 mg/kg) in male wistar rats after 15 minutes of injection in the lung expressed as (body weight-corrected) uptake value; format: organism-based; details: in vivo, 0.25 h; method in brief: as §1
[33] = system: Rattus norvegicus; test: The Biodistribution of the antagonistic compound along with pretreated atropine (2.5 mg/kg) in male wistar rats after 15 minutes of injection in the muscle expressed as (body weight-corrected) uptake value; format: organism-based, Muscle tissue; details: in vivo, 0.25 h; method in brief: as §1
[34] = species on record: Rattus norvegicus; test: The Biodistribution of the antagonistic compound in male wistar rats, after 15 minutes of injection in the liver expressed as (body weight-corrected) uptake value; format: organism-based; details: in vivo, 0.25 h
[35] = species on record: Rattus norvegicus; test: The Biodistribution of the antagonistic compound in male wistar rats, after 15 minutes of injection in the spleen expressed as (body weight-corrected) uptake value; format: organism-based; details: in vivo, 0.25 h
[36] = system: Rattus norvegicus; test: The Biodistribution of the antagonistic compound along with pretreated atropine (2.5 mg/kg) in male wistar rats after 15 minutes of injection in the stomach expressed as (body weight-corrected) uptake value; format: organism-based; details: in vivo, 0.25 h; method in brief: as §1
[37] = target: T1, Muscarinic acetylcholine receptor M2 (Rattus norvegicus, UniProt P10980); test: Binding affinity towards rat Muscarinic acetylcholine receptor M2 was determined
T1 sequence (P10980 whole entry): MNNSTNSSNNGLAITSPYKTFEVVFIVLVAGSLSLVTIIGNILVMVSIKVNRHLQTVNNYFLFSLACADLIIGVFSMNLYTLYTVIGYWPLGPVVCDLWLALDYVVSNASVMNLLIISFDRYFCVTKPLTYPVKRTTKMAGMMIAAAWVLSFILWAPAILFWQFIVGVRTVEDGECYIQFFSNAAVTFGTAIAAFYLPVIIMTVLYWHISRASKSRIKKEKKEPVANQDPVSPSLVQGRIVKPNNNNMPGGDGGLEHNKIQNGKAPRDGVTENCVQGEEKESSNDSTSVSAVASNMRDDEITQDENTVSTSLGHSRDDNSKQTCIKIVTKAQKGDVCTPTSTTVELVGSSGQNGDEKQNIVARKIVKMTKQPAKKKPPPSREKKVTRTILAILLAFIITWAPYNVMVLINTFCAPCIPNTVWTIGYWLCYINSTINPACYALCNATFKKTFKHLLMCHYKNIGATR

[38] = target: T2, Muscarinic acetylcholine receptor M1 (Rattus norvegicus, UniProt P08482); test: Binding affinity towards rat Muscarinic acetylcholine receptor M1 was determined
T2 sequence (P08482 whole entry): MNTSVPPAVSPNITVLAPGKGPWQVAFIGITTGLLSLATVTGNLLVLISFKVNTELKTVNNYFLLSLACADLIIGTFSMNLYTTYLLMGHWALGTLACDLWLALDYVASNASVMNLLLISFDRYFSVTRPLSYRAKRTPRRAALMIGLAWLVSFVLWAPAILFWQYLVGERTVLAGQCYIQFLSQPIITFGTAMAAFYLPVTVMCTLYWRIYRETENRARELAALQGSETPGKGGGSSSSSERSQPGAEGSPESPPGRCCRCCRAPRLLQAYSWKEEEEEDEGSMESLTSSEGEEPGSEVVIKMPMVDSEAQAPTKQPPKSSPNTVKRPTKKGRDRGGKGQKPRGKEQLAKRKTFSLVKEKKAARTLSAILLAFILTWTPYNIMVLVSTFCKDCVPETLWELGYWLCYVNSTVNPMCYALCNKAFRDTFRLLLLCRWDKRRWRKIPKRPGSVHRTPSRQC

[39] = target: Muscarinic acetylcholine receptor M3 (Rattus norvegicus) (UniProt P08483); test: Binding affinity towards Muscarinic acetylcholine receptor M3 was determined in rat pancreas
Muscarinic acetylcholine receptor M3 (Rattus norvegicus), sequence (P08483 whole entry, looked up): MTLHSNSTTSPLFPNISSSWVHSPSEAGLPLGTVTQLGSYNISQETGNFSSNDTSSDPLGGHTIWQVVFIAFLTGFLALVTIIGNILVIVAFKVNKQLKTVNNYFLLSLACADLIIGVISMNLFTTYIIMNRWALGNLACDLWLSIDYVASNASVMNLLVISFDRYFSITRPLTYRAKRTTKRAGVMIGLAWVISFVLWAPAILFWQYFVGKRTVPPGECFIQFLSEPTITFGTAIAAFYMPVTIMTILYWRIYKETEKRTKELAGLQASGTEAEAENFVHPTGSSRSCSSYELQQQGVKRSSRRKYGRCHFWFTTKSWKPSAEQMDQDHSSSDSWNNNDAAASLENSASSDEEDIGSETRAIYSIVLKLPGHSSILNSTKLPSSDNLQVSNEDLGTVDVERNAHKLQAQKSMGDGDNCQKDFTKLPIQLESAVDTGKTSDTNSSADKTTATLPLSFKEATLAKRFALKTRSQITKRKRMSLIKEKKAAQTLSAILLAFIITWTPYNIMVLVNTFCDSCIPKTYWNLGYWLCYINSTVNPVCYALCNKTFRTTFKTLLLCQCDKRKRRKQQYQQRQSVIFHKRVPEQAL

C[N+]1(C)CCC(OC(=O)C(O)(c2ccccc2)C2CCCCC2)CC1.[I-] (racemic)
Uptake value [1]: 0.54
Uptake value [2]: 0.34
Uptake value [3]: 0.13
Uptake value [4]: Not Active
Uptake value [5]: 0.18
Uptake value [6]: 0.2
Uptake value [7]: 0.11
Uptake value [8]: 0.24
Uptake value [9]: Not Active
Uptake value [10]: Not Active
Uptake value [11]: 0.5
Uptake value [12]: 8.45
Uptake value [13]: 3.39
Uptake value [14]: 2.48
Uptake value [15]: 0.67
Uptake value [16]: 0.08
Uptake value [17]: 1.97
Uptake value [18]: 0.14
Uptake value [19]: 9.72
Uptake value [20]: Not Active
Uptake value [21]: Not Active
Uptake value [22]: 0.23
Uptake value [23]: 0.16
Uptake value [24]: 4.71
Uptake value [25]: Not Active
Uptake value [26]: 1.62
Uptake value [27]: 1.68
Uptake value [28]: 0.07
Uptake value [29]: 1.1
Uptake value [30]: 1.49
Uptake value [31]: 8.1
Uptake value [32]: 0.14
Uptake value [33]: 0.07
Uptake value [34]: 6.27
Uptake value [35]: 0.97
Uptake value [36]: 0.45

C[N+]12CCC(CC1)[C@@H](OC(=O)C(O)(c1ccccc1)c1ccccc1)C2
Ki [37]: 430 pM
Ki [38]: 130 pM
Ki [39]: 650 pM
